Read-outs that look alike come from different tables or passages of the source.
Assays:
Caco-2 = Caco-2 permeability assay; assay type: in vitro ADME; details: Caco-2, concentrations 2.00 to 50.0 µM
In vitro solubility = assay type: physicochemical
[1] = biological target: wild-type and mutant ROS1; details: preclinical data; cited from earlier work
[2] = system: ROS1 wild-type and G2032R mutant xenograft models; details: cited from earlier work
ALK = details: preclinical data; cited from earlier work
[3] = single 160 mg dose, fasted, cited from earlier work
ALK-positive NSCLC = details: cited from earlier work; for Objective response rate (ORR): phase I; for IRC-assessed ORR: phase II
[4] = assay type: in vivo, human; details: 160 mg single oral dose
Summary of the method: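 Healthy adults randomized 1:1 to fasted-fed or fed-fasted sequence, 14-day washout; ≥10-h overnight fast pre-dose, no drinking 1 h before to 2 h after, fasting 4 h post-dose. Plasma sampled pre-dose to 168 h, spun 1700g, 2–8 °C, 10 min, kept −70 °C; validated LC-MS/MS; non-compartmental parameters. Ln-transformed Cmax/AUC in linear mixed model; fed/fasted GMR with 90% CI, limits 0.80–1.25.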

[5] = Metabolism in human liver microsomes; assay type: in vitro ADME
HCC78 cells = details: cited from earlier work
Safety assessment = assay type: in vivo, human
Summary of the method: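 Randomized crossover in healthy adults (fasted-fed or fed-fasted, 14-day washout). A TEAE counted any AE absent before dosing, or pre-existing and worsening in intensity or frequency after dosing. AEs graded; serious AEs and discontinuations recorded. Analysis set: every subject receiving at least one dose.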

[6] = cited from earlier work
[7] = system: BaF3 cells expressing ROS1 fusion wild-type and resistance mutants; details: cited from earlier work
[8] = oral administration with food vs fasted; cited from earlier work
[9] = oral 20–210 mg/day, ALK-positive NSCLC patients
[10] = 160 mg single dose, fed (high-fat meal)

Structure (SMILES): Cc1cc(Nc2ncc(Cl)c(Nc3ccccc3S(=O)(=O)C(C)C)n2)c2c(c1C1CCN(C)CC1)C[C@@H](C)O2 [SAF-189s]
- Drug efflux (Caco-2): evidence of drug efflux
- Permeability (Caco-2): low permeability
- Solubility (In vitro solubility; 0.1 mol/L hydrochloric acid, in vitro): slightly soluble
- Solubility (In vitro solubility; pH 6.8, in vitro): poor solubility
- IC50 against wild-type and mutant ROS1 kinase activity [1]: sub-nanomolar to nanomolar
- Growth of xenograft models [2]: inhibited growth
- IC50 against ALK kinase activity (ALK): sub-nanomolar to nanomolar
- AUC0-∞, geometric mean (CV%) ([3]; nine patients): 1970 (30.0) ng·h/mL
- Cmax, geometric mean (CV%) ([3]; nine patients): 41.9 (27.0) ng/mL
- t½, geometric mean (CV%) ([3]; nine patients): 39.3 (25.6) h
- Median tmax ([3]; patients): 3.0 h
- Anti-tumor efficacy (ALK-positive NSCLC; [9]): promising anti-tumor efficacy
- Intracranial activity (ALK-positive NSCLC; [9]): had intracranial activity
- Tolerability (ALK-positive NSCLC; oral 20–210 mg/day, fasted state, ALK-positive NSCLC patients): well tolerated
- Objective response rate (ORR) (ALK-positive NSCLC; ALK inhibitor-naive subgroup (8/11)): 72.7%
- Objective response rate (ORR) (ALK-positive NSCLC; all patients (28/45), oral 20–210 mg/day, fasted): 62.2%
- Objective response rate (ORR) (ALK-positive NSCLC; brain metastases subgroup (17/27)): 63.0%
- IRC-assessed ORR (ALK-positive NSCLC; ALK inhibitor-naive patients (95/104)): 91.3%
- IRC-assessed ORR (ALK-positive NSCLC; all patients (116/150)): 77.3%
- IRC-assessed ORR (ALK-positive NSCLC; brain metastases subgroup (50/71)): 70.4%
- IRC-assessed ORR (ALK-positive NSCLC; crizotinib-pretreated group (17/26)): 65.4%
- Tolerability of single doses (ALK-positive NSCLC; single doses of 160 mg, most AEs Grade 1 or 2): generally well tolerated
- Effect of high-fat meal on the PK profile ([4]; fed vs fasted): minimal effect
- Geometric mean ratio: fed/fasted, AUC0-t ([4]; n = 23): 105.1%
- Geometric mean ratio: fed/fasted, AUC0-∞ ([4]; n = 23): 105.5%
- Geometric mean ratio: fed/fasted, Cmax ([4]; n = 23): 109.1%
- Main metabolizing enzyme [5]: mainly metabolized by cytochrome P450 3A4 (CYP3A4)
- Inhibition of cell proliferation (HCC78 cells): potent inhibition
- Incidence of TEAEs (Safety assessment; 160 mg single dose, fasted): 54.2%
- Incidence of gastrointestinal disorders (Safety assessment; 160 mg single dose, fasted): 41.7%
- Incidence of headache (Safety assessment; 160 mg single dose, fasted): 12.5%
- Serious AEs (Safety assessment; 160 mg single dose, fasted and fed): no serious AEs were reported
- Incidence of TEAEs (Safety assessment; [10]): 29.2%
- Incidence of gastrointestinal disorders (Safety assessment; [10]): 4.2%
- Incidence of headache (Safety assessment; [10]): 0.0%
- Discontinuation of the study due to an AE (Safety assessment; 160 mg single dose, Grade 1 vomiting): Only one volunteer
- Tolerability (Safety assessment; single doses of 160 mg, healthy volunteers): generally well tolerated
- BCS class ([6]; low solubility and low gastrointestinal permeability): class IV
- Inhibition of cell proliferation [7]: potent inhibition

Structure (SMILES): CCc1cc2c(cc1N1CCC(N3CCOCC3)CC1)C(C)(C)c1[nH]c3cc(C#N)ccc3c1C2=O [alectinib]
- BCS class ([6]; approved ALK and ROS1 TKIs): BCS class IV

Structure (SMILES): COc1cc(N2CCC(N3CCN(C)CC3)CC2)ccc1Nc1ncc(Cl)c(Nc2ccccc2P(C)(C)=O)n1 [brigatinib]
- BCS class ([6]; approved ALK and ROS1 TKIs): BCS class I

Structure (SMILES): Cc1cc(Nc2ncc(Cl)c(Nc3ccccc3S(=O)(=O)C(C)C)n2)c(OC(C)C)cc1C1CCNCC1 [ceritinib]
- Effect of food on drug exposure / PK [8]: improved exposure
- Effect of food on safety [8]: improved exposure and safety with food
- BCS class ([6]; approved ALK and ROS1 TKIs): BCS class IV

Structure (SMILES): C[C@@H](Oc1cc(-c2cnn(C3CCNCC3)c2)cnc1N)c1c(Cl)ccc(F)c1Cl [crizotinib]
- BCS class ([6]; approved ALK and ROS1 TKIs): BCS class IV

Structure (SMILES): CN1CCN(c2ccc(C(=O)Nc3n[nH]c4ccc(Cc5cc(F)cc(F)c5)cc34)c(NC3CCOCC3)c2)CC1 [entrectinib]
- BCS class ([6]; approved ALK and ROS1 TKIs): BCS class II

Structure (SMILES): C[C@H]1Oc2cc(cnc2N)-c2c(nn(C)c2C#N)CN(C)C(=O)c2ccc(F)cc21 [lorlatinib]
- BCS class ([6]; approved ALK and ROS1 TKIs): BCS class IV

— paper PMC10676332 (Drugs in R&D, 2023)
